OX1R antag-1 – human HCRTR1 antagonism; inhibition, % at 5 µM; O43613; hit rate 0.43% among 330,000; CHO/OX1R cells, Fluo-8 calcium fluorescence, orexin A;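 active = inhibition above its plate's threshold, mean inhibition of all tested compounds on the plate plus 3 SD, cut at about 37% in these data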;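 also: 0% = orexin A challenge wells and 100% = SB-334867-A antagonist wells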
GPR7 antag – human neuropeptides B/W receptor 1 antagonism. GPR7-expressing cells, fluorescence antagonist assay. inhibition, % at 4.4 µM. hit rate 1.1% among 290,000. AID 1861; in the data active = inhibition above about 16%, passing the limit was not always enough;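 also: cells stimulated with the agonist NPW; 0% = agonist with vehicle and 100% = vehicle without agonist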
Target sequence (P48145 whole entry, looked up): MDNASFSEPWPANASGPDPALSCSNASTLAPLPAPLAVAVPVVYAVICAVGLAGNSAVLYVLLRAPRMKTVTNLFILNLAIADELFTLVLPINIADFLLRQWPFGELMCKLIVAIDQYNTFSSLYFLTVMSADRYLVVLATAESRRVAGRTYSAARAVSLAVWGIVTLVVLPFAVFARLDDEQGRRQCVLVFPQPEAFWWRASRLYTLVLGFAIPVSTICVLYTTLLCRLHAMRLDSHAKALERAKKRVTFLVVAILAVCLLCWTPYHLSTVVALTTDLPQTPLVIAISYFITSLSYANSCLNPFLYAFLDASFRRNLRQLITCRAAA
OX1R antag-2 – blocks the human orexin 1 receptor. OX1R-expressing cells, FRET antagonist read-out. O43613. inhibition, % at 6.6 µM. hit rate 1.8% among 330,000; in the data active = inhibition mostly above about 38%, no sharp cut-off; inactive = mostly below about 40%;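 also: 0% = agonist challenge alone and 100% = reference antagonist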
TAAR1 antagonist – human TAAR1 antagonism; AID 624466; CHO RD-HGA16 TAAR1, Fluo-8 calcium fluorescence, antagonist; inhibition, % at 3 µM; Q96RJ0; hit rate 1.5% among 360,000;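 active = inhibition above a per-plate cutoff, the mean inhibition of test compounds on that plate plus 3 SD, cut at about 49% in these data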;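 also: 0% = DMSO plus EC80 beta-PEA response and 100% = DMSO alone without agonist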
Target sequence (Q96RJ0 whole entry, looked up): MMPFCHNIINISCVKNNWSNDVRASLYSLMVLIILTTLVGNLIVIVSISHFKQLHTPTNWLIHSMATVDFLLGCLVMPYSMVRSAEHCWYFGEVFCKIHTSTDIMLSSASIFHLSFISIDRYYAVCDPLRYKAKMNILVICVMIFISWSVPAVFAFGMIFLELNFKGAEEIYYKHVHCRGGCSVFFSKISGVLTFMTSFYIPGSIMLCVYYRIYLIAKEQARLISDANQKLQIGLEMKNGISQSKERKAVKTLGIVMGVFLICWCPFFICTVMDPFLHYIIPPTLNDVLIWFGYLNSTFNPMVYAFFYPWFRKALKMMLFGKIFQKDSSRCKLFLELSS
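Assay system: CHO-derived RD-HGA16 cells stably expressing human TAAR1 plus Gα16. Timing: 140 s kinetic read after compound, 140 s after agonist. Technique: kinetic Fluo-8 calcium fluorescence measurement. Measure: % inhibition of agonist calcium response.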
TAAR1 agonist – agonists of human TAAR1 | Q96RJ0 | CHO RD-HGA16 TAAR1, Fluo-8 calcium fluorescence; vehicle wells 0%, saturating PEA agonist 100% | activation, % at 3 µM | hit rate 0.99% among 360,000;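 active = activation above the mean activation of all test compounds in the run plus 3 SD, cut at about 38% in these data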
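System: CHO RD-HGA16 cells carrying human TAAR1 plus Gα16; Incubation: 17-24 h seeding, 75 min 37 °C dye, 30 min RT; Measured by: Fluo-8 fluorescence, 5 s baseline then 140 s kinetic read; Control set: DMSO and PEA EC100; Replication: single well for each compound.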
CHO parental Ca – signal in parental CHO cells, OX1R antagonist counter-screen | parental CHO-K1, ATP-induced calcium, Fluo-8 fluorescence | inhibition, % at 5.6 µM | hit rate 0.63% among 330,000 | AID 463079;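 active = inhibition above that plate's mean sample inhibition plus 3 SD, cut at about 26% in these data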;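 also: 0% = ATP-challenged DMSO wells and 100% = DMSO wells without ATP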
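material = parental CHO cells | also added = ATP as calcium-mobilizing challenge | dosing = single point at 5.6 µM | detection = intracellular calcium via Fluo-8 no-wash fluorescent dye | read-out = % inhibition | benchmarks = low control ATP plus DMSO, high control DMSO only | repeats = one well per compound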
GPR7 antag conf – confirmation of human GPR7 antagonists. shares compounds with GPR7 antag. GPR7-expressing cells, calcium fluorescence antagonist mode. inhibition, % at 4.4 µM. hit rate 52% among 2,400. AID 1952; in the data active = inhibition above about 24%;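 also: stimulated with the GPR7 agonist NPW; 0% = agonist plus vehicle and 100% = vehicle alone without agonist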
MCHR1 antag – MCHR1 (human) antagonism in GPR7 counter-screen; shares compounds with GPR7 antag; AID 2148; inhibition, % at 4.4 µM; MCHR1-expressing cells, fluorescence antagonist assay; hit rate 62% among 2,400; in the data active = inhibition above about 22%;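 also: 0% = vehicle with agonist and 100% = vehicle without agonist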
* = called active by the depositor; / = no result given. Most compounds without a hit are left out; they make up all but 4.5% or so of the library.

SMILES	OX1R antag-1	GPR7 antag	OX1R antag-2	TAAR1 antagonist	TAAR1 agonist	CHO parental Ca	GPR7 antag conf	MCHR1 antag
COc1cc(C(=O)Nc2cccc(-n3cnnn3)c2)cc(OC)c1OC	-14.7	-10.5	27.8	2.1	6.5	-12.0	/	/
Cc1c(C(=O)NCc2ccccc2C(F)(F)F)sc(=O)n1Cc1ccccc1C#N	/	/	/	-6.0	0.5	/	/	/
CN(C(=O)/C=C/c1ccc([N+](=O)[O-])s1)c1ccccc1	-11.8	24.7*	18.7	1.9	13.1	-17.7	20.5	9.8
CSc1ccc(CN2CCC2(C)C(=O)Nc2cccc(Oc3ccccc3)c2)cc1 (configuration not stated)	/	/	/	-40.2	2.5	/	/	/
COC(=O)CSc1nc2ccc(NC(=O)CSc3nnnn3Cc3ccccc3)cc2s1	51.4*	37.0*	62.2	43.8	22.2	51.4*	63.8*	54.7*
OC(CNCC1CCCO1)Cn1c2ccc(Cl)cc2c2cc(Cl)ccc21 (configuration not stated)	25.7	53.0*	7.7	29.5	19.5	14.7	53.1*	54.0*
O=C1c2cccc(OCC(=O)N3CCCc4ccccc43)c2CCN1Cc1ccc(F)cc1	-5.7	28.5*	31.4	55.6*	17.0	-13.6	41.2*	77.2*
CN(C(=O)CSc1nnc(-c2ccccc2F)o1)c1ccccc1	-16.8	/	11.2	-9.6	1.1	-3.7	/	/
O=C(NCc1cccnc1)C1Cc2c(-c3ccc(Cl)cc3)ccnc2O1 (configuration not stated)	/	/	/	-11.8	-2.0	/	/	/
O=c1c2ccccc2ncn1CCOCCOc1ccc([N+](=O)[O-])cc1	-12.6	1.3	17.1	-6.5	3.6	-15.9	/	/
Cc1cc(C)c(CSc2ncc(-c3ccc([N+](=O)[O-])cc3)[nH]2)c(C)c1	39.9*	41.6*	91.3*	59.9*	7.1	40.0*	68.0*	83.2*
O=C(Nc1ccccc1Cl)C1CCCN(S(=O)(=O)c2ccc(F)cc2)C1 (configuration not stated)	-21.9	10.7	15.5	6.8	5.5	-17.4	/	/
CCOC(=O)c1c(C)[nH]c(C(=O)OCC(=O)NCc2ccco2)c1C	/	/	/	-4.1	-0.7	/	/	/
CCCCCN(C(=O)Cc1c(C)n(CCCCC)c2ccccc12)c1ccc(Oc2cccnc2)c(C)c1	/	/	/	0.4	-0.3	/	/	/
O=[N+]([O-])c1ccc2nc(-c3ccccc3[N+](=O)[O-])[nH]c2c1	-9.2	25.0*	25.2	-9.4	10.7	-4.1	3.0	3.7
S=C(NCc1ccccc1Cl)NC1CCCC1	-5.6	21.1*	13.7	-16.5	4.7	-6.5	-3.6	19.1
CC(C)C[C@H]1CNC(=O)C(=O)N1C[C@@H]1CCCN1C[C@H](Cc1ccccc1)N1C[C@H](Cc2ccccc2)N(CC2CCCCC2)C(=O)C1=O	/	/	/	-2.3	0.5	/	/	/
CC(C)(C)OC(=O)C[C@H]1C/C=C\C[C@@H](CC(=O)N(CCO)Cc2ccccc2)C(=O)N[C@H](Cc2ccccc2)COC1=O	-35.3	/	11.4	-7.5	4.2	-25.2	/	/
COC(=O)[C@@]1(Cc2ccc(F)cc2)[C@H]2c3cc(C(=O)N4CCCC4)n(Cc4ccc(C(F)(F)F)nc4)c3C[C@H]2CN1C(=O)c1ccccc1	-15.7	28.8*	19.4	8.3	12.6	-21.7	38.9*	22.2*
O=C(COC(=O)c1cc([N+](=O)[O-])ccc1N1CCOCC1)NC1CCS(=O)(=O)C1 (configuration not stated)	-9.1	/	21.1	-27.0	0.8	-5.6	/	/
O=C(CSc1nc2ccc(NC(=O)c3ccccc3C(=O)O)cc2s1)Nc1ccc(F)c([N+](=O)[O-])c1	-3.7	25.9*	23.3	6.2	10.8	15.4	26.4*	66.0*
CC(=O)Nc1ccc(S(=O)(=O)NCc2nc(-c3cccc(C)c3)no2)cc1	13.0	24.4*	15.7	2.8	3.1	-7.7	-0.2	0.5
COc1cc(C(C)n2nnc3ccccc32)ccc1O (configuration not stated)	/	/	/	-7.8	2.1	/	/	/
CCc1ccc(NC(=S)NCc2ccccc2)cc1	-10.7	8.5	15.3	-20.2	1.1	12.6	/	/
COc1cccc(C(=O)N[C@H](C(=O)N2CCC[C@H]2C(=O)NC2CCCC2)c2ccccc2)c1	/	/	/	-11.7	1.5	/	/	/
SMILES	OX1R antag-1	GPR7 antag	OX1R antag-2	TAAR1 antagonist	TAAR1 agonist	CHO parental Ca	GPR7 antag conf	MCHR1 antag
Cc1noc(C)c1CSc1nnc(-c2ccccc2)o1	-1.8	23.0*	8.5	4.0	1.6	-12.2	31.3*	21.6*
Cc1ccccc1N(CC(=O)NCCc1ccccc1)C(=O)c1csnn1	-15.5	-9.2	21.1	-17.6	-0.3	-3.0	/	/
S=C(NCc1ccc(Cl)cc1)NC1CCN(Cc2ccccc2)CC1	4.3	25.5*	14.3	6.7	51.0*	8.4	40.3*	63.8*
CCN1CCN(S(=O)(=O)c2ccc(-c3cc(C)no3)s2)CC1	-14.0	-2.1	7.6	-5.1	0.4	-2.7	/	/
COCCNC(=O)Cn1c(=O)n(CCCCCC(=O)NCc2ccc3c(c2)OCO3)c(=O)c2sccc21	-13.2	29.4*	6.6	/	/	-13.4	-6.6	-3.5
CCc1nnc(NC(=O)CSc2nnc(Cc3cc(=O)[nH]c(=O)[nH]3)n2-c2ccc(OC)cc2)s1	-10.8	11.3	16.3	-5.8	0.6	11.7	/	/
CCCCC(Nc1ncnc2ccccc12)C(=O)O (configuration not stated)	-3.8	22.8*	7.0	-2.6	5.1	-7.2	-5.7	-8.7
Cc1ccc(NC(=O)C2(C)CCN2CCc2ccccc2)cc1 (configuration not stated)	/	/	/	10.0	1.2	/	/	/
O=C(Nc1cccc(S(=O)(=O)Nc2ccc(Cl)cc2)c1)c1ccc(Cl)nc1	-3.0	23.9*	43.9	42.3	24.4	10.7	65.5*	69.9*
CCCCn1nnnc1C(c1cc2ccccc2o1)N1CCN(c2ccncc2)CC1 (configuration not stated)	/	/	/	-16.5	3.3	/	/	/
Cc1nc(C(=O)Nc2ccc(Cl)cc2)nn1-c1ccc([N+](=O)[O-])cc1	-5.2	30.5*	5.1	0.1	2.0	-5.4	3.8	6.8
Cc1cccc2c1NC(=O)C2(c1ccc(O)cc1)c1ccc(O)cc1	8.0	67.0*	24.1	2.0	9.7	4.0	78.7*	49.2*
O=C(NCc1ccc2c(c1)OCO2)C(=O)NCC1OCCN1S(=O)(=O)c1ccc(Br)cc1 (configuration not stated)	-3.0	28.7*	7.1	1.5	3.2	-10.5	22.0	39.9*
CC(=O)c1cccc(NC(=O)c2cc(-c3ccncc3)nc3ccccc23)c1	-1.6	/	-3.7	46.2	10.3	-6.0	/	/
O=C(NCCSc1c[nH]c2ccccc12)c1c(F)cccc1F	-10.2	22.7*	1.1	29.3	2.7	-5.3	33.1*	32.7*

Screens from PubChem.
